This note sets out measurements from ChEMBL document CHEMBL3997777, “Pterosin Sesquiterpenoids from Pteris cretica as Hypolipidemic Agents via Activating Liver X Receptors” (J Nat Prod, 2016).

SMILES strings stand for the structures. Activity calls are given as the source filed them. No cut-off for these calls is given here.

A short description of data set [1]: Cytotoxicity against HEK293T cells assessed as cell viability at 10 uM after 24 hrs by MTT assay relative to control. It counts as cell-based, HEK-293T. To be noted: human, read-out: Activity. The essentials: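 HEK 293T cells in DMEM/10% FBS at 37 °C, 5% CO2, exposed to compounds at 10 μM for 24 h in triplicate. MTT (2.5 mg/mL) added for 4 h, then DMSO. Absorbance read at 492 nm after 20 min shaking. Survival = (A sample − A blank)/(A control − A blank) × 100%.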

The species named for data set [2] is Mus musculus. Put plainly: Activation of LXR in mouse 3T3L1 preadipocytes assessed as decrease in triglyceride level up to 10 uM […] measured on day 6 by Oil Red O staining based assay. In kind it is cell-based. In outline: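 3T3-L1 adipocytes differentiated over 6 days (IBMX/dexamethasone/insulin/biotin for 3 days, then insulin only), compound in DMSO present throughout. Day 6 cells fixed in 4% formaldehyde for 1 h at room temperature, then stained with 0.35% Oil Red O stock diluted 3:2 in water for 30 min at 60 °C. Washed, then imaged at 4× magnification.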

Data set [3] is filed under the species Mus musculus. Description: Activation of LXR in mouse 3T3L1 preadipocytes assessed as decrease in triglyceride level for 3 days measured on day 6. In kind it is cell-based. In outline: (§1)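 3T3-L1 cells grown in DMEM/10% FBS. Two days post-confluence (day 0), switched to differentiation medium (insulin 2 μg/mL, dexamethasone 100 ng/mL, IBMX 0.5 mM, biotin 10 ng/mL) for 3 days, then insulin-only medium for 3 more days. Compounds in DMSO (<0.1%) present throughout differentiation. Day 6 cells PBS-washed and lysed, TG measured by kit, expressed relative to vehicle; mean ± SD, three independent experiments.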

Data set [4] has as its target T1, Oxysterols receptor LXR-alpha (Homo sapiens) (UniProt Q13133).
T1 sequence (whole entry): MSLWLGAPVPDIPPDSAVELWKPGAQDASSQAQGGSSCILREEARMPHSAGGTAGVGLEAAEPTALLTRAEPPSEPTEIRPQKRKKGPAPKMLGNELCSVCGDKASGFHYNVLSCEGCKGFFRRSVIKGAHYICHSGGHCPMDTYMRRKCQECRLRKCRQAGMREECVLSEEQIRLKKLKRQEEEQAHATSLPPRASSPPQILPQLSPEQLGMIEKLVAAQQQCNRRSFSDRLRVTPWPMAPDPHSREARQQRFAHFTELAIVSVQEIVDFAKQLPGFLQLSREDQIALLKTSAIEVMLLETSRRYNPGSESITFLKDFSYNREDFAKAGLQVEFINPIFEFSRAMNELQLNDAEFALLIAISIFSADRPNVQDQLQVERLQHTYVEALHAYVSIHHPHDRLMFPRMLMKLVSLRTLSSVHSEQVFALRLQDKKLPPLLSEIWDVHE
Put plainly: Activation of human LXRalpha expressed in HEK293 cells co-expressing human RXRalpha at 10 uM after 20 hrs by luciferase reporter gene assay. It counts as cell-based. The essentials: (§2)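 HEK 293T cells seeded at 3 × 10^4/well and attached 12 h. Cotransfected by lipofection with hLXRα or rLXRβ receptor plasmid plus hRXRα, a DR-4 LXRE firefly luciferase reporter and a CMV renilla control. Compounds added 10 h later; 0.1% DMSO vehicle. Luminescence read 20 h after treatment, firefly normalized to renilla, fold over vehicle; mean ± SD, three independent experiments.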

The target in data set [5] is T2, Oxysterols receptor LXR-beta (Rattus norvegicus) (UniProt Q62755).
T2 sequence (whole entry): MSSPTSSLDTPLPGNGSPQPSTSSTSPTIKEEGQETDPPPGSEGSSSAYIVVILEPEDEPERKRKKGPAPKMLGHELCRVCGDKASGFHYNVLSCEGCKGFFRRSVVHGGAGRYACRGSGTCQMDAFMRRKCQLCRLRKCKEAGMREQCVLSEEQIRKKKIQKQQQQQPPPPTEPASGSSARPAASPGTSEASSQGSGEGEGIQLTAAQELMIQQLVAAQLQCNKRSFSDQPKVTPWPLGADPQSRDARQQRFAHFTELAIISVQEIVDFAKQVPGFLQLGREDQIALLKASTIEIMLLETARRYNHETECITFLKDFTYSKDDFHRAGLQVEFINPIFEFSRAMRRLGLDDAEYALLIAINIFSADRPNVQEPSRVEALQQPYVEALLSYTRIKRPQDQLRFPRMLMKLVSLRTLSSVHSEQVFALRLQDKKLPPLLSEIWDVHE
Put plainly: Activation of rat LXRbeta expressed in HEK293 cells co-expressing human RXRalpha at 10 uM after 20 hrs by luciferase reporter gene assay. It counts as cell-based. The essentials: as §2

The species entered for data set [6] is Mus musculus. Put plainly: Activation of LXR in mouse 3T3L1 preadipocytes assessed as decrease in triglyceride level at 1 to 10 uM for 3 days measured on day 6. In kind it is cell-based. In outline: as §1

Consider `Cc1cc2c(c(CO)c1CCO)C(=O)[C@](C)(CO)[C@@H]2O`, for which the viability at 24 h, 10 µM in data set [1] came to 100%.

As to `C=C1[C@@H]2CC[C@H]3[C@]4(C)C[C@H](O[C@@H]5O[C@H](CO)[C@@H](O)[C@H](O)[C@H]5O)CC(C)(C)[C@H]4CC[C@]3(C2)[C@H]1O`, the viability at 24 h, 10 µM in data set [1] was determined as 100%.

For `Cc1cc2c(c(C)c1CCO[C@@H]1O[C@H](CO)[C@@H](O)[C@H](O)[C@H]1O)C(=O)C(C)(C)[C@H]2O`, in data set [1], the viability at 24 h, 10 µM turned out to be 100%.

Take `Cc1c(CCO)c(CO)cc2c1C(=O)[C@H](C)[C@@H]2O`: the outcome (in the data set listed under Mus musculus [2]; in data set [4]; in data set [5]) was Active. The Activity result in the data set listed under Mus musculus [3] is “Dose-dependent effect”. In data set [1], the viability at 24 h, 10 µM amounted to 100%.

Regarding `Cc1cc2c(c(C)c1CCO)C(=O)[C@](C)(O)[C@@H]2O`, the viability at 24 h, 10 µM in data set [1] turned out to be 100%.

For the molecule `Cc1cc2c(c(C)c1CCO)C(=O)[C@H](C)[C@@H]2O`, the viability at 24 h, 10 µM in data set [1] was found to be 100%.

Turning to `CC1(C)C[C@@H](O[C@@H]2O[C@H](CO)[C@@H](O)[C@H](O)[C@H]2O)C[C@]2(C)[C@@H]1CC[C@@]13C[C@@H](CC[C@H]12)[C@](C)(O)C3`, the viability at 24 h, 10 µM in data set [1] amounted to 100%.

For the molecule `Cc1cc2c(c(CO)c1CCO)C(=O)[C@H](C)[C@@H]2O`, in data set [1], the viability at 24 h, 10 µM came to 100%.

Consider `Cc1cc2c(c(C)c1CCO[C@@H]1O[C@H](CO)[C@@H](O)[C@H](O)[C@H]1O)C(=O)[C@@H](C)[C@@H]2O`, for which, in data set [1], the viability at 24 h, 10 µM is 100%.

As for `Cc1cc2c(c(C)c1CCO)C(=O)[C@](C)(CO)[C@@H]2O`, the viability at 24 h, 10 µM in data set [1] worked out at 100%.

`COc1ccc2cc3[n+](cc2c1OC)CCc1cc2c(cc1-3)OCO2`: the outcome in the data set filed under Mus musculus [6] was Active.

Regarding `Cc1cc2c(c(C)c1CCO)C(=O)C(C)(C)[C@@H]2O`, the viability at 24 h, 10 µM in data set [1] stood at 100%.

For the molecule `Cc1cc2c(c(C)c1CCO[C@@H]1O[C@H](CO)[C@@H](O)[C@H](O)[C@H]1O)C(=O)[C@H](C)[C@@H]2O`, in data set [1], the viability at 24 h, 10 µM is 100%.

Consider `Cc1cc2c(c(CO)c1CCO)C(=O)[C@@H](C)[C@@H]2O`, for which the viability at 24 h, 10 µM in data set [1] amounted to 100%.

Consider `Cc1cc2c(c(C)c1CCO)C(=O)[C@@H](C)[C@@H]2O`, for which, in the data set listed under Mus musculus [2], the outcome was Active. For the same molecule, the Activity result in the data set listed under Mus musculus [3] is “Dose-dependent effect”. Besides, in data set [1], the viability at 24 h, 10 µM stood at 100%.

For `CC1(C)C[C@@H](O)C[C@]2(C)[C@@H]1[C@H](O)C[C@@]13C[C@@](O)(CC[C@H]12)[C@](C)(O)C3`, the outcome in the data set listed under Mus musculus [2] was Active. Also, in the data set filed under Mus musculus [3], the Activity result is “Dose-dependent effect”. In addition, in data set [1], the viability at 24 h, 10 µM is 100%.

Regarding `CC1(C)C[C@@H](O)C[C@]2(C)[C@@H]1[C@H](O)C[C@@]13C[C@@H](CC[C@H]12)[C@](C)(O)C3`, the outcome in the data set listed under Mus musculus [2] was Active. For the same molecule, in the data set listed under Mus musculus [3], the Activity result was “Dose-dependent effect”. In data set [1], the viability at 24 h, 10 µM was found to be 100%.

Take `C=C1[C@@H]2CC[C@H]3[C@]4(C)C[C@H](O)CC(C)(C)[C@H]4CC[C@]3(C2)[C@H]1O`: the viability at 24 h, 10 µM in data set [1] was found to be 100%.

Turning to `O=C(O)Cc1cccc(OCCCN(Cc2cccc(C(F)(F)F)c2Cl)CC(c2ccccc2)c2ccccc2)c1`, the result in data set [4] and in data set [5] was Active.

Take `C=C1[C@@H]2CC[C@H]3[C@]4(C)C[C@H](O)CC(C)(C)[C@H]4[C@H](O)C[C@]3(C2)[C@H]1O`: the viability at 24 h, 10 µM in data set [1] was found to be 100%.

Regarding `Cc1cc2c(c(C)c1CCO)C(=O)[C@@](C)(O)[C@@H]2O`, in data set [1], the viability at 24 h, 10 µM was 100%.

On to `Cc1c(CCO)c(CO)cc2c1C(=O)[C@@H](C)[C@@H]2O`, for which the viability at 24 h, 10 µM in data set [1] is 100%.

For the molecule `CC1(C)C[C@@H](O)C[C@]2(C)[C@@H]1CC[C@@]13C[C@@H](CC[C@@H]21)[C@@](O)(CO)[C@@H]3O`, in data set [1], the viability at 24 h, 10 µM worked out at 100%.

For `Cc1cc2c(c(CO)c1CCO)C(=O)[C@@](C)(O)C2=O`, in data set [1], the viability at 24 h, 10 µM was found to be 100%.
